ARNT TACC3 PPI = disrupts binding between human ARNT and TACC3; Q9Y6A5; AlphaScreen His-ARNT PAS-B/GST-TACC3 binding, luminescence; TACC3 fragment carries E629A point mutation; inhibition, % at 9.99 µM; 390,000 tested, 0.66% active; AID 623870;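 active means mean inhibition of replicates at least 50% and at least half of replicates each reaching 50%; inconclusive means half or more replicates reach 50% but mean below 50%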
FGF22 binding-1 = FGF22 (human) thermal shift binding; activity (Tm shift, normalised), % at 9.99 µM; recombinant FGF22 thermal shift, SYPRO orange fluorescence; percent of sucrose octasulfate shift, DMSO zero; Q9HCT0; 340,000 tested, 1.5% active;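 active means mean Tm shift, scaled 0 neutral to 100 positive control, at about 1.3% or above, every replicate too, limit read from the data; inconclusive means no clear call, values can overlap the other calls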
Target sequence (Q9HCT0 whole entry, looked up): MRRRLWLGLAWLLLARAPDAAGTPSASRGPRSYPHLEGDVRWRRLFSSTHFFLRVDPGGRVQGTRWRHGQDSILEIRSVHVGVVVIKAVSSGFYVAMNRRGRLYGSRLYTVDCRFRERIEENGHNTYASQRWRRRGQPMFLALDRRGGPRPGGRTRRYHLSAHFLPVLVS
ERp5 inh = inhibitors of human ERp5; ERp5 insulin aggregation, absorbance 650 nm, 90 min; AID 651711; 350,000 tested, 0.05% active; Q15084; inhibition, % at 9.99 µM;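 active means mean replicate inhibition above about 25%, with every replicate also reaching it, limit read from the data, passing the limit was not always enough; inconclusive means only one of those two criteria met; inactive means neither criterion met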
Target sequence (Q15084 whole entry, looked up): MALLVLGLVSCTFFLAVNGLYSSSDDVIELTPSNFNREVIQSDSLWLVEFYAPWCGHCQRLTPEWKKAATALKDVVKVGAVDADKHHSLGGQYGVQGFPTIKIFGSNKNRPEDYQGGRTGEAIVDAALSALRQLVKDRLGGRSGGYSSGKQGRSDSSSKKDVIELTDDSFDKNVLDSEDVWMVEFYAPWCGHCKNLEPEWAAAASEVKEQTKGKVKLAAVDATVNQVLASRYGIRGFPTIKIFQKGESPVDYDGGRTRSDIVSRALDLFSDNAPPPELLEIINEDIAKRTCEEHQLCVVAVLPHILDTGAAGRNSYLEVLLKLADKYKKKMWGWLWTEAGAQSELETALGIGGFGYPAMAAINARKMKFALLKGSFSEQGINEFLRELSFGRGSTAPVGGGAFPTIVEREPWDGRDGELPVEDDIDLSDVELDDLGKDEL
AF4-AF9 inh = inhibitors of human MLL-AF4/AF9 interaction; P42568; AlphaScreen, biotin-AF4 peptide binding to FLAG-AF9; inhibition, % at 10 µM; 350,000 tested, 0.47% active; AID 651704;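 active means every replicate reaching a set inhibition limit, whatever the replicate mean, cut at about 25% in these data; inconclusive means mean inhibition reaches that limit but some replicates miss it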
FN deposit inh = fibronectin deposition inhibition; inhibition, % at 12.6 µM; 350,000 tested, 0.086% active; AID 743247; AH1F fibroblasts, Alexa488-fibronectin deposition fluorescence, overnight;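 active means mean inhibition across replicates of 30% or more, regardless of how many single replicates reach that level; inconclusive means mean under 30% yet at least half of replicates reach 30%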
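Measured by – fluorescence 485/525 nm · System – AH1F fibroblast monolayer, labelled fibronectin deposition · Amount – 10000 cells per well · Buffer or medium – serum-reduced DMEM (2% serum) · Doses – single dose, pinned · Also added – fluorescent fibronectin at 24 nM final · Schedule – 1 h cell attachment, overnight exposure to compound and label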
PDI turbidity = blocks human protein disulfide isomerase activity; P07237; PDI insulin aggregation turbidity, A650, 90 min; 350,000 tested, 0.052% active; inhibition, % at 10 µM;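 active means mean inhibition across replicates of 30% or more, whatever share of single replicates reach that level; inconclusive means mean inhibition below 30% while every single replicate reaches 30%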
FGF22 binding-2 = binds human FGF22 shifting its melting temperature | shares compounds with FGF22 binding-1 | thermal shift activity, °C (ΔTm) at 38 µM | 1,000 tested, 2% active | recombinant FGF22 thermal shift, SYPRO orange fluorescence | AID 720646;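 active means fitted rise in melting shift crosses a set limit at or below the top valid dose tested; inconclusive means flat fit at mid-level activity, or a poor quality fit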
FGF22 TSA DP = binds human FGF22 shifting its melting temperature. shares compounds with FGF22 binding-1. Thermal shift assay, SYPRO orange, melting temperature shift. Tm shift (activity), % at 38 µM. 50 tested, under 10 active;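 active means compounds whose fitted dose curve of melting temperature shift rises past a set threshold within the tested doses; inconclusive means flat curve at moderate activity, or poor curve fit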
TSA no protein = shows thermal shift signal without protein, FGF22 counter-screen; shares compounds with FGF22 binding-1; compound-only SYPRO orange thermal shift counter-screen, no protein; AC50, µM (series often up to 38 µM); 1,000 tested, 2% active; AID 743019;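 active means rising signal whose fitted curve reaches the 0.54 level within the top valid dose, showing a melting point, actives reach about 13 µM in these data; inactive means the rest, including activity in the opposite direction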; further: value is where the raw curve crosses a fixed level and not half-maximal
Numbers stand for hits; – = inactive; ? = inconclusive; · = no result given; ! = not active in a repeat. A selection: hits, their analogues and other compounds. The true share with any hit is near 2.1%.

SMILES | ARNT TACC3 PPI | FGF22 binding-1 | ERp5 inh | AF4-AF9 inh | FN deposit inh | PDI turbidity | FGF22 binding-2 | TSA no protein | others
COc1ccc(CN2C(=O)N(c3ccc(OC)cc3)C(=O)C2CC(=O)Nc2ccccc2)cc1 (stereo not given) | – | 1.4 | – | – | – | · | – | –
Cc1cccc(S(=O)(=O)N2C[C@@H](O)COC[C@H]3O[C@@H](CC(=O)Nc4ccccc4)CC[C@@H]32)c1 | – | – | – | – | – | · | · | ·
NC(=NCCc1c[nH]c2ccccc12)NS(=O)(=O)c1ccc(F)cc1 | – | 2.7 | – | – | – | – | – | –
CN(C)CCCNC(=O)C[C@H]1C=C[C@H](NS(=O)(=O)c2ccc(F)cc2)[C@H](CO)O1 | – | – | – | – | · | · | · | ·
CC(=O)N(C)C[C@@H]1Oc2ncc(-c3cccc(C#N)c3)cc2C(=O)N([C@H](C)CO)C[C@H]1C | – | – | – | – | – | · | · | ·
C[C@H](CO)N1C[C@H](C)[C@@H](CN(C)Cc2ccc(C(=O)O)cc2)Oc2cc(/C=C/c3ccccc3)ccc2S1(=O)=O | – | 23 | – | – | · | · | – | –
CCCn1c(=O)[nH]c(=O)c2c1nc(-c1cccs1)n2CCOC | – | 4.7 | – | – | – | – | – | –
Oc1ccc(-c2csc(Nc3ccccn3)n2)c(O)c1 | – | 2.8 | – | – | – | – | – | 11µM
O=C(Cn1c(NCCO)nc2ccccc21)NCCc1ccccc1 | – | · | · | · | · | – | · | ·
COc1ccc(-c2cn(CC[C@H]3CC[C@H](NC(=O)Nc4ccc(F)cc4)[C@@H](CO)O3)nn2)cc1 | · | 1.5 | – | – | – | · | – | –
C[C@@H]1CN([C@@H](C)CO)C(=O)c2cc(Br)cnc2O[C@H]1CN(C)C(=O)C1CC1 | – | 2.4! | – | – | – | – | – | –
COc1ccc2nc(NC(=O)CCc3cc(OC)c(OC)c(OC)c3)sc2c1 | – | 1.9 | – | – | – | – | – | –
CC(=O)c1ccc(OCCCC(=O)Nc2ccc(S(=O)(=O)N3CCOCC3)cc2)cc1 | – | 1.9 | – | – | – | – | – | –
COc1ccc2c3c(n(C)c2c1)[C@@H](CO)NCC31CCN(Cc2ccccc2F)CC1 | · | – | · | – | · | · | · | ·
Cc1noc(C)c1S(=O)(=O)N(C)C[C@@H]1OCCCC[C@@H](C)Oc2ccc(NC(=O)Nc3cccc4ccccc34)cc2C(=O)N([C@H](C)CO)C[C@H]1C | – | – | – | – | · | · | · | ·
Brc1ccccc1/C=N/Nc1ccccn1 | – | 2.2 | – | – | – | – | – | –
O=c1[nH]c(/C=C/c2cccc3ccccc23)nc2ccccc12 | – | – | – | – | – | – | · | ·
O=C(CNc1ccccc1OC(F)F)N1CCc2ccccc21 | – | 1.4 | – | – | · | – | – | –
CCC(=O)N1CC2(C1)[C@H](c1ccc(-c3cccc(C)c3)cc1)[C@@H](CO)N2S(C)(=O)=O | · | 4.5 | – | – | – | · | – | –
CCC(=O)Nc1ccc2c(c1)C(=O)N(C)[C@@H]1CC[C@H](CC(=O)NCC3CCCCC3)O[C@H]1CO2 | – | – | – | – | – | · | · | ·
O=C(N/N=C/c1ccc(-c2cccc([N+](=O)[O-])c2)o1)c1ccc([N+](=O)[O-])cc1 | – | 1.6 | – | – | – | – | – | –
C[C@H]1CN([C@@H](C)CO)C(=O)c2cc(C3=CCCC3)cnc2O[C@H]1CN(C)C(=O)CN(C)C | – | 1.4 | – | – | – | · | – | –
CCNC(=O)C[C@H]1CC[C@H]2[C@@H](COc3ccc(NC(=O)c4cccc(C#N)c4)cc3C(=O)N2C)O1 | · | · | · | · | – | · | · | ·
COc1ccc(Nc2nc3ccc(OC)cc3s2)cc1 | – | 1.5 | – | – | · | – | – | – | FGF22 TSA DP=–
COc1cc(/C=N/NC(=O)CCn2c3ccccc3c3ccccc32)ccc1O | – | 2.1 | – | – | · | – | – | 13µM
SMILES | ARNT TACC3 PPI | FGF22 binding-1 | ERp5 inh | AF4-AF9 inh | FN deposit inh | PDI turbidity | FGF22 binding-2 | TSA no protein | others
CCCC(=O)Nc1ccc(C(=O)Nc2ccc([N+](=O)[O-])cc2OC)cc1 | – | 1.4 | – | – | – | – | – | –
COCCNC(=O)C[C@@H]1CC[C@@H]2[C@H](COC[C@H](O)CN2C(=O)Nc2ccccc2OC)O1 | – | – | – | – | – | · | · | ·
C[C@@H]1CN([C@@H](C)CO)C(=O)c2cc(NC(=O)Nc3ccc(F)cc3)ccc2O[C@@H](C)CCCCO[C@H]1CN(C)Cc1ccccc1 | – | – | – | – | · | · | · | ·
CCOCCCNC(=O)c1oc2ccc(S(=O)(=O)N3CCOCC3)cc2c1C | – | – | – | – | – | – | · | ·
CCc1ccc(C(=O)NNC(=O)c2cccc(N3C(=O)CCC3=O)c2)cc1 | – | 18.8 | – | – | – | – | – | –
C[C@@H]1CN([C@H](C)CO)S(=O)(=O)c2ccc(/C=C/c3ccccc3)cc2O[C@H]1CN(C)Cc1ccc(C(=O)O)cc1 | – | – | – | – | · | · | · | ·
COCC(=O)N(C)C[C@@H]1Oc2cc(C#C[C@H](C)O)ccc2S(=O)(=O)N([C@@H](C)CO)C[C@H]1C | – | 36 | – | – | – | · | – | –
COc1cc(/C=N/NC(=O)c2cc3ccccc3[nH]2)ccc1O | – | 2.7 | – | – | – | – | – | – | FGF22 TSA DP=–
CSc1ccc(-c2nc(CSCC(=O)N3CCOCC3)c(C)o2)cc1 | – | · | – | · | – | – | · | ·
CN(C)c1ccc2c(c1)[C@H]1C[C@@H](CC(=O)NCC3CC3)O[C@@H](CO)[C@H]1O2 | – | – | – | – | · | · | · | ·
C[C@@H]1CN([C@@H](C)CO)C(=O)c2cccc(NS(=O)(=O)c3cn(C)cn3)c2O[C@@H]1CN(C)S(=O)(=O)c1ccc(Cl)cc1 | – | 1.5 | – | – | – | · | – | –
Cc1nc2ccc(NC(=O)c3cc([N+](=O)[O-])cc([N+](=O)[O-])c3Cl)cc2s1 | – | 2.1 | – | – | – | – | – | –
C[C@@H]1CN([C@@H](C)CO)C(=O)c2cc(C#C[C@@H](C)O)cnc2O[C@@H]1CN(C)C(=O)Cc1ccccn1 | – | – | – | – | – | · | · | ·
O=C(Nc1nccs1)C1CC(=O)N(c2ccc(F)cc2)C1 (stereo not given) | – | 1.4 | – | – | – | – | – | – | FGF22 TSA DP=–
C/C=C/c1ccc([C@H]2[C@@H](CO)N(C(=O)CC)C23CN(C(=O)c2ccccc2)C3)cc1 | · | 1.4 | – | – | · | · | – | –
O=C(CSc1n[nH]c(=O)n1C1CC1)Nc1ccc(Cl)c(Cl)c1 | – | – | – | – | – | – | · | ·
O=C(NC[C@@H]1[C@H](c2ccccc2)[C@H](CO)N1C(=O)Cc1cccnc1)C1CC1 | – | 1.4 | – | – | – | · | – | –
CCC(=O)N(C)C[C@@H]1Oc2cc(C#Cc3ccncc3)ccc2S(=O)(=O)N([C@H](C)CO)C[C@H]1C | – | – | – | – | · | · | · | ·

From PubChem
